Measured values published in publication PMC12612033 (Scientific Reports, 2025).

Test system: α-amylase
Test: α-Amylase inhibition assay
Format: biochemical
Settings: at a concentration of 100 µM, mean ± SD

| Inhibition of α-amylase activity (%) | SMILES |
| --- | --- |
| 50.1 ± 0.5 | C[C@H]1O[C@H](O[C@H]2[C@H](O)[C@@H](O)[C@@H](O[C@H]3[C@H](O)[C@@H](O)C(O)O[C@@H]3CO)O[C@@H]2CO)[C@H](O)[C@@H](O)[C@@H]1N[C@H]1C=C(CO)[C@@H](O)[C@H](O)[C@H]1O (stereo partly drawn) [Acarbose] |

Molecular target: T1, α-glucosidase (Saccharomyces cerevisiae, UniProt P53341)
T1 sequence (P53341 whole entry): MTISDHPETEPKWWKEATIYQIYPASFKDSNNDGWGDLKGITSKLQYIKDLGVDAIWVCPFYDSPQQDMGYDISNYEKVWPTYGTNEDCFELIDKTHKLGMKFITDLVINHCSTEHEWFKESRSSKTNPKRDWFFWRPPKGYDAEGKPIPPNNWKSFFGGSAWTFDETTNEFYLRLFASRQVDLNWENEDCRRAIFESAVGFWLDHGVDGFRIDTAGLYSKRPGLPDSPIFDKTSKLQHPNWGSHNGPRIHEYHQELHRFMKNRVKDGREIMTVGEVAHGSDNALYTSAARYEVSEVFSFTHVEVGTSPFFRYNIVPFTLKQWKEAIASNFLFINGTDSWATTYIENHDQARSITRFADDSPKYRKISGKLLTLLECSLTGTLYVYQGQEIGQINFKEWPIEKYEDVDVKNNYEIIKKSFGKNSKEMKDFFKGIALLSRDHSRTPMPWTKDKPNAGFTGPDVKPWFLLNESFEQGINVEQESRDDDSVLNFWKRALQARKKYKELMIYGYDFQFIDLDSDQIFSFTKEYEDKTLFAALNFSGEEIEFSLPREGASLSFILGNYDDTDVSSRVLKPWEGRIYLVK
Test: α-Glucosidase kinetic study
Format: biochemical
Settings: Lineweaver–Burk plot; Km increases, Vmax unchanged

| Mode of inhibition | SMILES |
| --- | --- |
| competitive | Nc1c(-c2ccc(Cl)cc2)nc2ncnn2c1-c1ccc(Cl)cc1 [9s, 5,7-Bis(4-chlorophenyl)-[1,2,4]triazolo[1,5-a]pyrimidin-6-amine] |

Molecular target: T1, α-glucosidase
Test: Circular dichroism spectroscopy of α-glucosidase secondary structure
Settings: CD, α-glucosidase in the presence of 9s
In short: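 Far-UV CD spectra (190–240 nm) recorded for yeast α-glucosidase alone and for its complex with the test compound. Spectra were deconvoluted into α-helix, β-sheet, β-turn and random-coil fractions, and the complex was compared with native enzyme.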

| Random coils content of α-glucosidase [%] | α-Helix content of α-glucosidase [%] | β-Turn content of α-glucosidase [%] | SMILES |
| --- | --- | --- | --- |
| 0 | 41.2 | 51.4 | Nc1c(-c2ccc(Cl)cc2)nc2ncnn2c1-c1ccc(Cl)cc1 [9s, 5,7-Bis(4-chlorophenyl)-[1,2,4]triazolo[1,5-a]pyrimidin-6-amine] |

Molecular target: Saccharomyces cerevisiae α-glucosidase (Saccharomyces cerevisiae, UniProt P53341)
Sequence (P53341 whole entry): as above
Test: α-Glucosidase inhibition assay
Format: biochemical
Settings: not given

| IC50 [µM] | SMILES |
| --- | --- |
| 70.85 ± 0.27 | COc1ccc(-c2c(N)c(-c3ccccc3)nc3ncnn23)cc1 [9b, 7-(4-Methoxyphenyl)-5-phenyl-[1,2,4]triazolo[1,5-a]pyrimidin-6-amine] |
| 72.4 ± 0.98 | COc1ccc(-c2nc3ncnn3c(-c3ccccc3)c2N)cc1 [9m, 5-(4-Methoxyphenyl)-7-phenyl-[1,2,4]triazolo[1,5-a]pyrimidin-6-amine] |
| 52.66 ± 0.3 | COc1ccc(-c2nc3ncnn3c(-c3ccc(OC)cc3)c2N)cc1 [9n, 5,7-Bis(4-methoxyphenyl)-[1,2,4]triazolo[1,5-a]pyrimidin-6-amine] |
| 37.18 ± 0.23 | COc1ccc(-c2nc3ncnn3c(-c3ccc(Cl)cc3)c2N)cc1 [9o, 7-(4-Chlorophenyl)-5-(4-methoxyphenyl)-[1,2,4]triazolo[1,5-a]pyrimidin-6-amine] |
| 41.5 ± 0.56 | COc1ccc(-c2c(N)c(-c3ccc(Cl)cc3)nc3ncnn23)cc1 [9r, 5-(4-Chlorophenyl)-7-(4-methoxyphenyl)-[1,2,4]triazolo[1,5-a]pyrimidin-6-amine] |
| 24.32 ± 0.18 | Nc1c(-c2ccc(Cl)cc2)nc2ncnn2c1-c1ccc(Cl)cc1 [9s, 5,7-Bis(4-chlorophenyl)-[1,2,4]triazolo[1,5-a]pyrimidin-6-amine] |

Further lines, the molecule ahead of its results:

| SMILES | IC50 [µM] |
| --- | --- |
| Nc1c(-c2ccccc2)nc2ncnn2c1-c1ccccc1 [9a, 5,7-Diphenyl-[1,2,4]triazolo[1,5-a]pyrimidin-6-amine] | 97.02 ± 0.83 |
| Nc1c(-c2ccccc2)nc2ncnn2c1-c1ccc(Cl)cc1 [9c, 7-(4-Chlorophenyl)-5-phenyl-[1,2,4]triazolo[1,5-a]pyrimidin-6-amine] | 56.2 ± 0.68 |
| Nc1c(-c2ccccc2)nc2ncnn2c1-c1ccc(Br)cc1 [9f, 7-(4-Bromophenyl)-5-phenyl-[1,2,4]triazolo[1,5-a]pyrimidin-6-amine] | 65.09 ± 0.38 |
| Nc1c(-c2ccccc2)nc2ncnn2c1-c1cccs1 [9g, 5-Phenyl-7-(thiophen-2-yl)-[1,2,4]triazolo[1,5-a]pyrimidin-6-amine] | 140 ± 1.55 |
| Cc1ccc(-c2nc3ncnn3c(-c3ccccc3)c2N)cc1 [9h, 7-Phenyl-5-(p-tolyl)-[1,2,4]triazolo[1,5-a]pyrimidin-6-amine] | 94.52 ± 0.72 |
| Cc1ccc(-c2nc3ncnn3c(-c3cccs3)c2N)cc1 [9l, 7-(Thiophen-2-yl)-5-(p-tolyl)-[1,2,4]triazolo[1,5-a]pyrimidin-6-amine] | 151.3 ± 0.56 |
| Nc1c(-c2ccc(Cl)cc2)nc2ncnn2c1-c1ccccc1 [9q, 5-(4-Chlorophenyl)-7-phenyl-[1,2,4]triazolo[1,5-a]pyrimidin-6-amine] | 58.11 ± 0.34 |
